Bioassay records from PubChem BioAssay.
The sample as a whole holds a higher share of hits than the screen did.
CHOP inh: blocks CHOP induction under ER stress | CHO-K1 CHOP-promoter luciferase, tunicamycin-induced, 15-18 h | 3.8% of 220,000 active | inhibition, % at 10 µM | AID 2732;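 active means compounds that reduced the stress-induced luciferase reporter signal by more than about 70% of percent inhibition, limit read from the data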;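 further: 0% = tunicamycin plus vehicle and 100% = wells without tunicamycin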
XBP1 UPR activ: adaptive UPR (XBP1) activation. CHO-XBP1 luciferase reporter, IRE1-XBP1 UPR activation, luminescence; percent of tunicamycin response, DMSO as zero. activation, % at 20 µM. 0.33% of 330,000 active;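 active means versus positive control, 20 µM dose yields 30% or more activation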;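 further: 100% = tunicamycin at 10 µg/mL and 0% = DMSO only wells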
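assay system = CHO-XBP1 luciferase reporter cells | amount = 1000 cells/well | buffer or medium = F12 plus 10% FBS | compound dosing = single point, 20 µM final compound, 1% DMSO | incubation = 16-18 h cell attachment at 37 °C, then 6 h compound exposure | detection = Steady-Glo luminescence read | controls = tunicamycin 10 µg/mL and vehicle-only wells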
CHOP UPR activ: apoptotic UPR (CHOP) activation. CHO-CHOP luciferase reporter, luminescence; percent of tunicamycin response over DMSO baseline. activation, % at 10 µM. 0.34% of 330,000 active. AID 449763;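 active means at 10 µM dose, activation of 40% or more, normalized to positive control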;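 further: 100% = tunicamycin at 10 µg/mL and 0% = DMSO alone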
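measured by = luciferase luminescence | assay system = CHO-CHOP cells, stable luciferase reporter of PERK-eIF2a-CHOP signalling | amount = 500 reporter cells seeded per well | timing = 6 h compound exposure at 37 °C after overnight seeding | controls = positive tunicamycin 10 µg/mL, negative DMSO alone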
A1 inh: inhibitors of the anti-apoptotic protein A1, read as caspase activation. MEF A1-2A-BIM cells, Caspase-Glo 3/7 luminescence, 3 h; percent of clofoctol response, vehicle zero. caspase activation, % (concentration not given with the values). 0.066% of 330,000 active. AID 2462;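 active means over half of replicate activation scores above 10%, or exactly half above 10 with the replicate mean above 10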
CHOP confirm: confirmation of CHOP induction inhibitors; shares compounds with CHOP inh; CHO-CHOP promoter luciferase reporter, tunicamycin-induced, luminescence; inhibition, % at 10 µM; 45% of 2,100 active;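 active means mean of three repeat readings of reporter signal inhibition above a set limit, cut at about 70% in these data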;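 further: 0% = tunicamycin plus vehicle and 100% = wells lacking tunicamycin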
Active calls of the source: *; ? = inconclusive; . = no result shown.

SMILES	CHOP inh	XBP1 UPR activ	CHOP UPR activ	A1 inh	CHOP confirm
CC(=O)NC(c1ccccc1)c1cc(Cl)c2cccnc2c1O (stereo not given)	.	1	0	1	.
Cc1cc2oc(=O)ccc2cc1[N+](=O)[O-]	.	3	-1	-2	.
CC(=NCC1CCCO1)C1=C(O)CC(C)(C)CC1=O (stereo not given)	9	-2	2	1	.
CCc1nc2c(c(=O)c3ccccc3n2C)c(=O)n1C1CCCCCC1	60	6	-4	0	.
CC(=O)N1c2ccc(F)c(F)c2C[C@H]1C	.	3	1	1	.
COc1ccc(N(CC(=O)NCc2ccco2)C(=O)CCC(=O)Nc2nccs2)cc1	.	3	0	0	.
CCCC(=O)NC(c1ccccc1Cl)c1ccc2cccnc2c1O (stereo not given)	.	1	15	0	.
CCOc1cccc(CNc2ccc(O)cc2)c1OCc1ccc(Cl)cc1	109*	-2	1	1	48
CCOC(=O)CSc1nnc2c3ccccc3n(C)c2n1	.	2	0	2	.
CCOC(=O)c1sc2nc(C)c3c(c2c1N)CC(C)(C)OC3	31	1	-1	0	.
Cc1cc(N2CCN(C)CC2)nc2ccc(NC(=S)N3CCCCC3)cc12	15	.	.	.	.
C=CS(=O)(=O)c1ccc(Oc2ccc(S(=O)(=O)C=C)cc2)cc1	.	-6	-7	0	120*
CC(C)=NOc1cc(NC(=O)CCl)cc([N+](=O)[O-])c1	111*	-5	-7	0	110*
CC(C)(C)c1nc2c(C#N)c(-c3ccc(Cl)cc3)ccn2n1	101*	6	4	1	21
O=S(=O)(/N=C(/Sc1ccccc1)c1ccccc1)c1ccccc1	112*	5	4	1	60
COc1ccc(CN2CCC(n3nccc3NC(=O)C3CC3)CC2)cc1O	.	0	-1	1	.
CCCCC(CC)C(=O)Oc1ccc(O)c(C(C)(C)C)c1 (stereo not given)	104*	7	0	-1	117*
COc1ccc(C(=O)c2c(C(F)(F)F)oc3c2C(=O)c2ccccc2C3=O)cc1OC	106*	-5	6	0	71
O=C(O)C(c1ccccc1)N1C(=O)/C(=C/c2cccs2)SC1=S (stereo not given)	6	-1	-2	0	.
Cn1c(=O)c(=O)n(C)c2cc(S(=O)(=O)N3CCCC3C(=O)Nc3ccccc3F)ccc21 (stereo not given)	.	0	1	1	.
COc1ccc(-c2noc(CCC(=O)NCCc3ccccc3)n2)cc1OC	.	-3	1	-1	.
CCOC(=O)CCCCC(=O)c1[nH]c(=O)[nH]c1CSc1nnc2c3cc(Br)ccc3n(C)c2n1	103*	2	-1	-1	6
CCCc1ccc(OCC(=O)Nc2cc(S(=O)(=O)CC)ccc2O)cc1	18	0	-2	0	.
Cc1ccc(/C=N/NC(=O)CSCc2ccc(Cl)cc2)cc1	110*	2	0	1	89*
COc1cc(NC(=O)Cn2cnc3c(SC)nc(N)nc32)cc(OC)c1OC	.	-1	-2	0	.
SMILES	CHOP inh	XBP1 UPR activ	CHOP UPR activ	A1 inh	CHOP confirm
CC(C)(C)CC(=O)Nc1ccc(S(=O)(=O)NC2=NCCCCC2)cc1	.	1	-1	0	.
C[N+]1(CCC(=O)c2ccccc2)CCCCC1	97*	-1	0	0	10
COc1ccc(NC(=O)c2ccc(OC)c(S(=O)(=O)N3CCCCC3C)c2)cn1 (stereo not given)	.	0	-1	2	.
CCN(CC)CCOc1ccc(/C(=C(/Cl)c2ccccc2)c2ccccc2)cc1	99*	0	2	0	7
O=C1/C(=C/c2ccncc2)CCC/C1=C\c1ccncc1	98*	.	.	.	78*
Cc1cccc(Nc2nc(NCc3ccco3)nc(N)c2[N+](=O)[O-])c1	18	11	1	1	.
CC1(c2ccc(Cl)cc2)NC(=O)N(CC(=O)N2CCN(S(=O)(=O)c3ccccc3)CC2)C1=O (stereo not given)	.	-4	0	-1	.
COc1ccc(Cn2c(C)c(C)c(C#N)c2NC(=O)Nc2ccc(Cl)cc2)cc1	106*	0	-1	0	103*
O=[N+]([O-])c1ccc(CSc2nnc(-c3cccnc3)o2)cc1	.	-3	2	1	.
O=C(NNC(=S)NC1CCCCC1)c1ccccc1Br	.	-2	3	0	.
Cc1cccn2c(=O)c3cc(C(=O)NCCc4ccccc4)c(=N)n(Cc4ccco4)c3nc12	.	0	6	0	.
Oc1c(Cl)cc(Cl)cc1CNc1ccc(Br)cn1	104*	2	2	0	-2
CC(NC(=O)COC(=O)c1ccc2c(c1)S(=O)(=O)N=C1CCCCCN12)C12CC3CC(CC(C3)C1)C2 (stereo not given)	104*	-1	-2	7.2*	-18
C=CCc1cccc(/C=N/NC(=O)c2ccccc2Br)c1O	26	3	0	0	.
FC(F)(F)c1cccc(NC(=S)Nc2ccc(Cl)cc2Cl)c1	105*	-4	1	0	101*
CCOC(=O)Cn1nnnc1CN(Cc1cccs1)Cc1cc2cc(C)ccc2[nH]c1=O	10	0	-2	-1	.
Cn1c(=O)c2c(ncn2CC(=O)Nc2cc(S(=O)(=O)N3CCCCC3)ccc2Cl)n(C)c1=O	.	1	1	0	.
O=C(OCn1ncc(Br)c(Br)c1=O)c1c(F)cccc1F	.	.	.	0	125*
COC(=O)[C@H](Cc1ccc(O)cc1)NC(=O)Cn1cnc2c(OCc3ccccc3)ncnc21	.	-1	1	.	.
O=S1(=O)C=C(Sc2nc3cc(Cl)ccc3o2)c2ccccc21	.	-5	-9	?	138*
CCOC(=O)c1cc(-c2cccs2)nc2c1c(C)nn2-c1ccccn1	99*	9	-2	0	100*
O=C(Nc1ccc(-c2nc3ccccc3[nH]2)cc1)c1ccc2c(c1)OCO2	105*	12	13	-1	27
Cc1ccc(CSCC(=O)NCc2ccc3c(c2)OCO3)cc1	15	-2	1	-1	.
CC(C)C1N(C(=O)N(C)C)CCN1S(=O)(=O)c1ccccc1 (stereo not given)	.	-4	1	0	.
Cc1ccc(NC(=O)c2cc(NC(=O)c3ccco3)ccc2N2CCCCC2)cc1	100*	3	-1	0	88*
Oc1ccc(Br)cc1-c1cc(-c2ccc(Cl)cc2)n[nH]1	104*	6	2	0	16
